In ChEMBL document CHEMBL1799960, “Diadenosine 5',5''-(boranated)polyphosphonate analogues as selective nucleotide pyrophosphatase/phosphodiesterase inhibitors” (J Med Chem, 2010):
Activity calls are given as the source filed them. The rule behind the calls is not given here.

Tests used:
[1] = biological target: P2Y purinoceptor 1 (Homo sapiens, UniProt P47900); assay: Ratio EC50 for ATP to compound for GFP tagged-human P2Y1 receptor expressed in human 1321N1 cells assessed as elevation in calcium level after 30 mins by fluorescence spectrophotometric analysis; assay type: functional, cell-based
Sequence of P2Y purinoceptor 1 (P47900 whole entry): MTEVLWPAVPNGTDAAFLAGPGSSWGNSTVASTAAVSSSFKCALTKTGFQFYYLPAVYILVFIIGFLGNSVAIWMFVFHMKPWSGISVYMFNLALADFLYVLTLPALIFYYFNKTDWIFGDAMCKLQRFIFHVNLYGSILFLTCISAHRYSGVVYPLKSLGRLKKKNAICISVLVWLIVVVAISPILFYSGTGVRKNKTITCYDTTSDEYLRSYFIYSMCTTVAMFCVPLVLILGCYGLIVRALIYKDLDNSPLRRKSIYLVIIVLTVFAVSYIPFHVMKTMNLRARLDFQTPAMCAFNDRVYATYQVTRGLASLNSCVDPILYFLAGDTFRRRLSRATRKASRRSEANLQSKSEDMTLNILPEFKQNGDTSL

[2] = biological target: T1, Ectonucleoside triphosphate diphosphohydrolase 1 (Homo sapiens) (UniProt P49961); assay: Inhibition of human NTPDase1 expressed in COS7 cells assessed as amount of inorganic phosphate released using ATP as the substrate at 100 uM after 15 mins by malachite green reagent method; assay type: cell-based; conditions: COS-7
T1 sequence (whole entry): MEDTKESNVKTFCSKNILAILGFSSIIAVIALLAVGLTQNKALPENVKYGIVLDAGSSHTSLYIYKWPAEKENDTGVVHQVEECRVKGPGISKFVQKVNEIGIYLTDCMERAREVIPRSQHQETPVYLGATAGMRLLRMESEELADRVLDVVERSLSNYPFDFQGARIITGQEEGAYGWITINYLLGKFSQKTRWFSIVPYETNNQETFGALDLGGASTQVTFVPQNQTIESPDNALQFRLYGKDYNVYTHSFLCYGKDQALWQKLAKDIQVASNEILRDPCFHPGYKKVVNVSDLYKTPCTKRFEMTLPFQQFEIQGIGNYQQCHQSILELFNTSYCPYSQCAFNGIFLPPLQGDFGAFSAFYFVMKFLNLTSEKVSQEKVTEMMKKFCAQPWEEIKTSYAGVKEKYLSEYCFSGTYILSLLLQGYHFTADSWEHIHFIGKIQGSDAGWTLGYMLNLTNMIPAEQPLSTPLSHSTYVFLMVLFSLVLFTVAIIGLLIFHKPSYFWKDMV
Procedure, shortened: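 Protein extracts of transfected COS-7 cells (ecto-5'-nucleotidase: 100 μM AMP substrate; NTPDases: 100 μM ATP) were preincubated 3 min at 37 °C in Tris-Ringer pH 7.3 with inhibitor at 100 μM final. After 15 min, malachite green stop; Pi read at 630 nm. Activity given as % of substrate-only control. Mean ± SD of three experiments in triplicate.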

[3] = biological target: T2, Ectonucleotide pyrophosphatase/phosphodiesterase family member 1 (Homo sapiens) (UniProt P22413); assay: Inhibition of human NPP1 expressed in COS7 cells assessed as production of p-nitrophenol using Ap5A as the substrate at 100 uM after 30 mins […]; assay type: cell-based; conditions: COS-7
T2 sequence (whole entry): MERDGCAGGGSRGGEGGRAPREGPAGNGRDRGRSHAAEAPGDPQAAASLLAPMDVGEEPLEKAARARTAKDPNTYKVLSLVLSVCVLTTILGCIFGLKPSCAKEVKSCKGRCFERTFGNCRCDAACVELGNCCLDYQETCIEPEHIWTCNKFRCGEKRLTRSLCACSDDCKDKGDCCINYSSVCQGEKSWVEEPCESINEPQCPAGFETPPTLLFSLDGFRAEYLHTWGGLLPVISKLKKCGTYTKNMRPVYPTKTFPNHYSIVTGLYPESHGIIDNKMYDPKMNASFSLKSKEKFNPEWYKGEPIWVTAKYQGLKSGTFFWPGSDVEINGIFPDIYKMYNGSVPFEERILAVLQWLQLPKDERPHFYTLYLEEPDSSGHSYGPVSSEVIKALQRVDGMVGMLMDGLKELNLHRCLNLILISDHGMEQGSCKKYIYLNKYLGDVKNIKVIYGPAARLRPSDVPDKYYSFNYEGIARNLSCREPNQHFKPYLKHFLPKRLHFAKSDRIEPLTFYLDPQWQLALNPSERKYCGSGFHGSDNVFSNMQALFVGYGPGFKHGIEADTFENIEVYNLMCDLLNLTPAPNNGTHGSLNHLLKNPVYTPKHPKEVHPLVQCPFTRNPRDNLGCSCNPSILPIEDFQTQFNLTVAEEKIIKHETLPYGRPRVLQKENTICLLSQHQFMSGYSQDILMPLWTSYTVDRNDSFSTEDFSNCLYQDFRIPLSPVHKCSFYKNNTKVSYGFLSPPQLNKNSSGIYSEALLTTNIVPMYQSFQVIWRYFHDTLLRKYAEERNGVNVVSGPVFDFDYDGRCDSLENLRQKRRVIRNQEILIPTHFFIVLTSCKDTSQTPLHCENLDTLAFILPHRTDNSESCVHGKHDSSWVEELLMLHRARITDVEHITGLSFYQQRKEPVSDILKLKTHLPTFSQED

[4] = biological target: T2, Ectonucleotide pyrophosphatase/phosphodiesterase family member 1 (Homo sapiens); assay: Inhibition of human NPP1 in human HT29 cells assessed as production of p-nitrophenol using pnp-TMP as the substrate […]; assay type: cell-based; conditions: HT-29
[5] = biological target: T3, Ectonucleotide pyrophosphatase/phosphodiesterase family member 3 (Homo sapiens) (UniProt O14638); assay: Inhibition of human NPP3 expressed in COS7 cells assessed as production of p-nitrophenol using pnp-TMP as the substrate at 100 uM after 15 mins by malachite green reagent method; assay type: cell-based; conditions: COS-7
T3 sequence (whole entry): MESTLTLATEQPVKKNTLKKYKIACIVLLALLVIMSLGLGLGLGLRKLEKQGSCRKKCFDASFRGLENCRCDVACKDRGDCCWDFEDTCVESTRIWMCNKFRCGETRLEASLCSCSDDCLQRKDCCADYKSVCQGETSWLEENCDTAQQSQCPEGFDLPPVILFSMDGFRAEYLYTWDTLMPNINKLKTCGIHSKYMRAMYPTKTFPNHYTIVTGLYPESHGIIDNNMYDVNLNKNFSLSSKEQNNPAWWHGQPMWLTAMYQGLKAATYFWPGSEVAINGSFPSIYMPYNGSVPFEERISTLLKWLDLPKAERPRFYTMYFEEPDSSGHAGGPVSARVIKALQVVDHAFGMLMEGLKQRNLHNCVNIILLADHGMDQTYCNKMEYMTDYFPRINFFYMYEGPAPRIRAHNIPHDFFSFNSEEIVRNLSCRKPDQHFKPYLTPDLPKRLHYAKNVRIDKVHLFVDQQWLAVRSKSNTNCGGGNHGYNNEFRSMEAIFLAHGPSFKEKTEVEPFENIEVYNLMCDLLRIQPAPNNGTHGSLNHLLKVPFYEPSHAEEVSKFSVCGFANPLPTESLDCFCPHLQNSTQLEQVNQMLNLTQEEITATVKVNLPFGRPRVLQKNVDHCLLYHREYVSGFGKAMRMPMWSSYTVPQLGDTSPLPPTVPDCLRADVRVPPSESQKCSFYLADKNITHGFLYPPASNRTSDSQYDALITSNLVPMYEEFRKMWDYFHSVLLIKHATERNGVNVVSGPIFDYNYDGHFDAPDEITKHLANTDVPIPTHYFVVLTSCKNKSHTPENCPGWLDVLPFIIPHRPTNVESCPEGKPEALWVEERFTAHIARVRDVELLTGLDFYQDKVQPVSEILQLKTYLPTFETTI
Procedure, shortened: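 Human NPP1, NPP2 (membrane lysate or conditioned medium for the secreted form) or NPP3 from transfected COS-7 cells, preincubated 3 min at 37 °C in 50 mM Tris pH 8.5 buffer with CaCl2, NaCl and KCl. Substrate and inhibitor both at 100 μM final. pnp-TMP: p-nitrophenol read at 405 nm at 15 min. ATP or Ap5A: stopped at 30 min with perchloric acid, then HPLC. Results as % residual activity versus control; three to six experiments in triplicate.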

Row | Structure (SMILES) | Ratio EC50 [1] | inhibition [2] | inhibition [3] [%] | inhibition [4] [%] | inhibition [5] [%]
1 | BP(=O)(OP(=O)(O)CP(=O)(O)OC[C@H]1O[C@@H](n2cnc3c(N)ncnc32)C[C@@H]1O)OP(=O)(O)CP(=O)(O)OC[C@H]1O[C@@H](n2cnc3c(N)ncnc32)C[C@@H]1O | > 200 | inactive | 60 | 90 | 30
2 | Nc1ncnc2c1ncn2[C@@H]1O[C@H](COP(=O)(O)CP(=O)(O)OP(=O)(O)CP(=O)(O)OC[C@H]2O[C@@H](n3cnc4c(N)ncnc43)[C@H](O)[C@@H]2O)[C@@H](O)[C@H]1O | 60 | inactive | 20 | 80 | 30
3 | BP(=O)(OP(=O)(O)CP(=O)(O)OC[C@H]1O[C@@H](n2cnc3c(N)ncnc32)[C@H](O)[C@@H]1O)OP(=O)(O)CP(=O)(O)OC[C@H]1O[C@@H](n2cnc3c(N)ncnc32)[C@H](O)[C@@H]1O | 2 | inactive | 60 | 90 | 30
4 | Nc1ncnc2c1ncn2[C@H]1C[C@H](O)[C@@H](COP(=O)(O)CP(=O)(O)OP(=O)(O)CP(=O)(O)OC[C@H]2O[C@@H](n3cnc4c(N)ncnc43)C[C@@H]2O)O1 | 200 | inactive | 60 | 80 | 30
